In brackets after ≈: the same amount, converted by molar mass.
System: Mycobacterium tuberculosis
Assay: Antitubercular activity against Mycobacterium tuberculosis H37Rv measured on day 7 post dose by microplate alamar blue assay
Format: functional
Conditions: 168 h
Outline: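 MABA against H37Rv in 7H12 medium, two-fold dilutions, final 0.05–5 or 0.004–1 µg/mL (DMSO stocks 5 or 2 mg/mL). Inoculum 2×10⁵ cfu/mL, 37 °C. On day 7, Tween 80 and Alamar Blue added; fluorescence (ex 530/em 590) read after 16–24 h. MIC = interpolated lowest concentration giving ≥90% fluorescence reduction versus bacteria-only controls. INH and RIF as controls.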

Structure (SMILES) | MIC90 [µg/mL]
CCc1nn2ccc(Cl)cc2c1C(=O)NCc1ccc(-c2ccc(OC(F)(F)F)cc2)nc1 | 0.2 (≈ 0.421 µM)
CCc1nn2ccc(Cl)cc2c1C(=O)NCC1CCN(CC23CC4CC(CC(C4)C2)C3)CC1 | > 1
Cc1ccn2nc(C)c(C(=O)NCc3ccc(N4CCC(Oc5ccc(OC(F)(F)F)cc5)CC4)cc3)c2c1 | 0.006 (≈ 0.0111 µM)
CCc1nn2ccc(Cl)cc2c1C(=O)NC/C=C(\C)CCC=C(C)C | 0.17 (≈ 0.472 µM)
Cc1ccn2nc(C)c(C(=O)NCc3ccc(OC(F)(F)F)cc3)c2c1 | 0.91 (≈ 2.5 µM)
NNC(=O)c1ccncc1 [ISONIAZID] | 0.1 (≈ 0.729 µM)
CO[C@H]1/C=C/O[C@@]2(C)Oc3c(C)c(O)c4c(O)c(c(/C=N/N5CCN(C)CC5)c(O)c4c3C2=O)NC(=O)/C(C)=C\C=C\[C@H](C)[C@H](O)[C@@H](C)[C@@H](O)[C@@H](C)[C@H](OC(C)=O)[C@@H]1C [RIFAMPIN] | 0.003 (≈ 0.00365 µM)

Reference: ChEMBL document CHEMBL4041463, “Pyrazolo[1,5-a]pyridine-3-carboxamide hybrids: Design, synthesis and evaluation of anti-tubercular activity” (Eur J Med Chem, 2017)
